The source of these data is ChEMBL document CHEMBL1123614, “Effects of [(N-alkyl-1,3-dioxo-1H,3H-isoindolin-5-yl)oxy]alkanoic acids, [(N-alkyl-1-oxo-1H,3H-isoindolin-5-yl)oxy]butanoic acids, and related derivatives on chloride influx in primary astroglial cultures” (J Med Chem, 1987).

Holding throughout (type): functional, organism-based
Experiment [1] is filed under the species Rattus norvegicus. As to the kind of experiment: Reduction of Astrocyte intracellular chloride concentration at 0.05 mM. The procedure, abridged: (§1)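 Primary rat astrocyte cultures (1–4-day-old Sprague-Dawley pups, oligodendrocytes not removed, >90% astrocytes) grown 3–5 weeks in serum BME. Cells equilibrated 60 min at 37 °C in chloride-HCO3 Hepes medium. Cells washed with ice-cold 0.32 M sucrose. Counts, minus time-0 background, normalized to Lowry protein. Reported as % of vehicle control ± SD, n = 4.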

Experiment [2] is filed under the species Rattus norvegicus. Kind of experiment: Reduction of Astrocyte intracellular chloride concentration at 0.1 mM. The procedure, abridged: as §1
For experiment [3], the species on record is Rattus norvegicus. Kind of experiment: Reduction of Astrocyte intracellular chloride concentration at 1 mM. The method, boiled down:
as §1

The species named for experiment [4] is Rattus norvegicus. Kind of experiment: Reduction of Astrocyte intracellular chloride concentration at 0.01 mM. The procedure, abridged: as §1
The species named for experiment [5] is Rattus norvegicus. Kind of experiment: Reduction of Astrocyte intracellular chloride concentration at 0.05 mM; No data. The procedure, abridged:
as §1

[6] abbreviates: 0.5 mM, in the assay text read “0.5 mM” for “0.05 mM”.

As for `O=C(O)COc1ccc2c(c1)C(=O)N(C1CCCC1)C2=O`, the Concentration in the experiment filed under Rattus norvegicus [1] (0.05 mM) was determined as 92%; in the experiment listed under Rattus norvegicus [2], 91%.
In the experiment listed under Rattus norvegicus [2], `O=C(O)CCCOc1ccc2c(c1)C(=O)N(C1CCCCC1)C2=O` showed a Concentration of 105%.
`CCCCCCN1C(=O)c2ccc(OCCCC(=O)O)cc2C1=O`: the Concentration in the experiment listed under Rattus norvegicus [1] (setting [6]) was found to be 118%; in the experiment filed under Rattus norvegicus [2] it was 109%.
As for `O=C(O)CCCOc1ccc2c(c1)C(=O)N(CCCCO)C2=O`, the Concentration in the experiment filed under Rattus norvegicus [1] (0.05 mM) is 101%; in the experiment filed under Rattus norvegicus [2], 106%.
`CN1Cc2cc(OCCCC(=O)O)ccc2C1=O` registered a Concentration in the experiment listed under Rattus norvegicus [2] of 84%.
On the same count and under the same terms, as for `O=C(O)CCCOc1ccc2c(c1)C(=O)N(C1CCCC1)C2=O`, the figure is 101%; as for `O=C(O)CCCOc1cc2c(cc1Cl)C(=O)N(C1CCCC1)C2=O`, 111%.
On the same count and under the same terms, as for `O=C(O)CCCOc1cc2c(c(Cl)c1Cl)C(=O)N(C1CCCC1)C2=O`, the figure is 97%.
In the case of `O=C(O)CCCOc1ccc(C(=O)NC2CCCC2)c(Cl)c1Cl`, the results for the Concentration in the experiment listed under Rattus norvegicus [1] (0.05 mM) and in the experiment listed under Rattus norvegicus [2] were 78% and 93%, respectively.
Consider `CCCCN1C(=O)c2cc(OCCCC(=O)O)c(Cl)c(Cl)c2C1=O`, for which the Concentration was 74% in the experiment filed under Rattus norvegicus [1] (setting [6]) and 86% in the experiment filed under Rattus norvegicus [2].
On to `CCCCCN1C(=O)c2ccc(OCCCC(=O)O)cc2C1=O`, for which the Concentration in the experiment listed under Rattus norvegicus [1] (0.05 mM) was found to be 77%; in the experiment filed under Rattus norvegicus [2], 85%.
On to `CCN1C(=O)c2ccc(OCCCC(=O)O)cc2C1=O`, for which the figures for the Concentration in the experiment listed under Rattus norvegicus [1] (0.05 mM) and in the experiment filed under Rattus norvegicus [2] were 76% and 104%, respectively.
As for `O=C(O)CCCOc1ccc(C(=O)NC2CCCC2)cc1Cl`, the Concentration in the experiment filed under Rattus norvegicus [2] was found to be 83%.
For the compound `CCCN1C(=O)c2cc(OCCCC(=O)O)c(Cl)c(Cl)c2C1=O`, the Concentration in the experiment listed under Rattus norvegicus [1] (setting [6]) is 89%; in the experiment filed under Rattus norvegicus [2], 74%.
Take `NS(=O)(=O)c1cc(C(=O)O)c(NCc2ccco2)cc1Cl`: the Concentration in the experiment filed under Rattus norvegicus [2] was determined as 79%; in the experiment filed under Rattus norvegicus [3], 21%.
For the compound `CCN1Cc2cc(OCCCC(=O)O)ccc2C1=O`, the Concentration in the experiment listed under Rattus norvegicus [4] was determined as 109%; in the experiment listed under Rattus norvegicus [1] (setting [6]), 67%; in the experiment listed under Rattus norvegicus [2], 67%; in the experiment filed under Rattus norvegicus [3] it was 57%; in the experiment filed under Rattus norvegicus [5], 93%.
For the compound `CCCN1C(=O)c2ccc(OCCCC(=O)O)cc2C1=O`, the Concentration in the experiment listed under Rattus norvegicus [1] (0.05 mM) came to 80%; in the experiment filed under Rattus norvegicus [2], 67%.
In the experiment filed under Rattus norvegicus [2], `O=C(O)CCCOc1c(Cl)cc2c(c1Cl)C(=O)N(C1CCCC1)C2=O` showed a Concentration of 94%.
As to `CCN1C(=O)c2cc(OCCCC(=O)O)c(Cl)c(Cl)c2C1=O`, the Concentration in the experiment listed under Rattus norvegicus [1] (setting [6]) is 83%; in the experiment filed under Rattus norvegicus [2], 103%.
On to `O=C(O)CCCOc1ccc2c(c1)C(=O)NC2=O`, for which the Concentration was determined as 88% in the experiment filed under Rattus norvegicus [1] (0.05 mM) and 93% in the experiment listed under Rattus norvegicus [2].
For `CCCCN1C(=O)c2cc(Cl)c(OCCCC(=O)O)cc2C1=O`, the figures for the Concentration in the experiment listed under Rattus norvegicus [1] (setting [6]) and in the experiment filed under Rattus norvegicus [2] were 81% and 95%, respectively.
For the compound `CCCN1C(=O)c2ccc(OCC(=O)O)cc2C1=O`, the values for the Concentration in the experiment filed under Rattus norvegicus [1] (0.05 mM) and in the experiment filed under Rattus norvegicus [2] were 110% and 103%, respectively.
`CCCCN1Cc2cc(OCCCC(=O)O)ccc2C1=O`: the Concentration in the experiment listed under Rattus norvegicus [1] (0.05 mM) came out at 76%; in the experiment filed under Rattus norvegicus [2], 97%.
As to `C=C(CC)C(=O)c1ccc(OCC(=O)O)c(Cl)c1Cl`, the Concentration in the experiment listed under Rattus norvegicus [2] came to 78%.
`O=C(O)COc1ccc2c(c1)C(=O)N(C1CCCCC1)C2=O`: the Concentration in the experiment filed under Rattus norvegicus [1] (0.05 mM) amounted to 87%; in the experiment filed under Rattus norvegicus [2] it was 94%.
Take `CN1C(=O)c2ccc(OCCCC(=O)O)cc2C1=O`: the figures for the Concentration in the experiment filed under Rattus norvegicus [1] (0.05 mM) and in the experiment listed under Rattus norvegicus [2] were 118% and 90%, respectively.
`CCCCN1C(=O)c2ccc(OCCCC(=O)O)cc2C1=O`: the Concentration in the experiment filed under Rattus norvegicus [1] (0.05 mM) worked out at 69%; in the experiment filed under Rattus norvegicus [2], 88%.
Take `O=C(O)CCCOc1ccc(C(=O)NC2CCCC2)cc1Br`: the Concentration in the experiment listed under Rattus norvegicus [2] is 74%.
As to `CN(C(=O)c1ccc(OCCCC(=O)O)c(Cl)c1Cl)C1CCCC1`, the Concentration in the experiment filed under Rattus norvegicus [2] worked out at 79%.
In the case of `CN1C(=O)c2cc(OCCCC(=O)O)c(Cl)c(Cl)c2C1=O`, the Concentration in the experiment listed under Rattus norvegicus [2] is 91%.
The compound `O=C(O)CCCOc1cc2c(cc1Cl)C(=O)N(C1CCCC1)C2` had a Concentration in the experiment filed under Rattus norvegicus [2] of 115%.
The compound `O=C(O)CCCOc1ccc2c(c1Cl)C(=O)N(C1CCCC1)C2=O` registered a Concentration in the experiment filed under Rattus norvegicus [2] of 107%.
In the case of `O=C(O)CCCOc1ccc2c(c1)C(=O)N(CCCO)C2=O`, the Concentration in the experiment filed under Rattus norvegicus [1] (0.05 mM) was determined as 83%; in the experiment filed under Rattus norvegicus [2] it was 75%.
For `CCCN1Cc2cc(OCCCC(=O)O)ccc2C1=O`, the figures for the Concentration in the experiment filed under Rattus norvegicus [1] (0.05 mM) and in the experiment filed under Rattus norvegicus [2] were 76% and 98%, respectively.
